Shown are actives, neighbours in structure and some others; about 2.2% of the full set was active somewhere.
PMI activator = activators of human phosphomannose isomerase; hit rate 0.005% among 190,000; purified human PMI, coupled resazurin fluorescence, 20 min; hits give high values; 1 = vehicle control, 0 substrate-free wells; activation factor at 20 µM;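 active = activation factor of 2 or more at 20 µM, relative to plate controls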
PMI act hi M6P = activators of human phosphomannose isomerase at near-saturating mannose 6-phosphate; hit rate 0.34% among 190,000; P34949; activation factor at 20 µM; AID 1216; coupled PMI enzyme assay, resazurin fluorescence, 20 min; hits give high values; 1 = untreated enzyme, 0 = substrate-free blank;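 active = activation factor of 2 or more at 20 µM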
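assay system = human phosphomannose isomerase with PGI, G6PDH, diaphorase coupling enzymes | quantity = 15 ng/mL PMI | incubation = enzyme reaction with compound 20 min at room temperature | medium = HEPES pH 7.4 buffer with MgCl2 and Tween-20 | compound dosing = one concentration, 20 µM, in 1% DMSO | measured by = Diaphorase-driven resazurin-to-resorufin fluorescence, excitation 544, emission 590 nm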
G6PDH CS = inhibits Leuconostoc G6PDH, flagging false hits in G6PDH-based assays. Purified L. mesenteroides G6PDH, diaphorase/resazurin coupled fluorescence, 45 min. inhibition, % at 5 µM. hit rate 0.12% among 200,000; in the data active = inhibition above about 50%
Diaphorase act = diaphorase activation or chemical reduction counter-screen; Diaphorase/resazurin coupled assay, resorufin fluorescence, 16 min; hits give high values; 1 = vehicle wells, 0 = NADH-free wells; activation factor at 20 µM; hit rate 0.005% among 190,000;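 active = diaphorase activity raised at least twofold by the compound at 20 µM; inactive = activation factor below 2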
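test system = bacterial diaphorase enzyme (C. kluyveri) | quantity = enzyme 0.07 U/mL final | reagent = NADH substrate 0.114 mM plus resazurin dye 0.1 mM, final | incubation = 16 min enzyme reaction, ambient temperature | buffer or medium = HEPES pH 7.4 buffer with MgCl2 and Tween 20 | signal = fluorescence of resorufin, 544 nm excitation, 590 nm emission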
ROMK primary = modulates human ROMK potassium channel activity. Tet-inducible ROMK, thallium flux fluorescence; actives lie on both sides. B-score at 10 µM. P48048. hit rate 2% among 130,000;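 active = signal ratio slope over the read window, or its plate-corrected B-score, at least 3 SD from the plate mean, either direction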;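 also: B-score of the F/F0 ratio slope over 7 to 12 s after thallium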
Target sequence (P48048 whole entry, looked up): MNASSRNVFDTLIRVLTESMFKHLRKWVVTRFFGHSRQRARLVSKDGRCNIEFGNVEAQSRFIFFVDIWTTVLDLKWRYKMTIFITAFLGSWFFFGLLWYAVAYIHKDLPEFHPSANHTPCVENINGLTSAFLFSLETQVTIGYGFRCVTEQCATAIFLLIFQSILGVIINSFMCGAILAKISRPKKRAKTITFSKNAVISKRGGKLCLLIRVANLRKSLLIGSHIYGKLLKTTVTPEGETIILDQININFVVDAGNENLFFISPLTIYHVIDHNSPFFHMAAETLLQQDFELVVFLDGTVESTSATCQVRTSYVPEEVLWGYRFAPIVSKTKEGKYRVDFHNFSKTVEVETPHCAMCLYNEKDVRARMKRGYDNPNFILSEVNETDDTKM
Diaphorase inh = diaphorase inhibition or chemical oxidation counter-screen. diaphorase resazurin-to-resorufin fluorescence, NADH, 16 min; bacterial (C. kluyveri) enzyme, not human. inhibition, % at 20 µM. AID 1217. hit rate 0.69% among 190,000;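 active = primary screen inhibition at 20 µM above a set limit, cut at about 50% in these data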;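 also: plate controls were DMSO with full reaction for no effect and wells lacking NADH for full effect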
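Test system: Clostridium kluyveri diaphorase enzyme / Quantity: diaphorase at 0.14 U/mL in enzyme working solution / Incubation: 16-min room-temperature incubation before reading / Benchmarks: NADH-free wells as positive control, DMSO-only neutral wells / Signal: resorufin fluorescence 544/590 nm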
ROMK retest = retested hit modulating human ROMK potassium channel; ROMK thallium flux, fluorescence ratio; hits give low values; hit rate 54% among 3,000; shares compounds with ROMK primary; AID 1917; normalized thallium flux (F/F0 slope) at 10 µM;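 active = Flux at 10 µM at least 3 SD below or above vehicle control mean in one or both replicates; inconclusive = no clear call, values can overlap the other calls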
Numbers without * were called inactive; ? = inconclusive; · = not tested or not shown.

SMILES | PMI activator | PMI act hi M6P | G6PDH CS | Diaphorase act | ROMK primary | Diaphorase inh | ROMK retest
COc1ccccc1NC(=S)N/N=C/c1ccc(O)cc1 | 1 | 1 | 6.3 | 0.8 | 0.633 | 16.3 | ·
O=C(c1ccc([N+](=O)[O-])cc1[N+](=O)[O-])n1cnc2ccccc21 | 1.2 | 0.9 | -1.0 | 1 | -1.36 | 4.7 | ·
Cc1cc(NS(=O)(=O)c2ccc(NC(=S)Nc3ccc(Cl)cc3C)cc2)no1 | · | · | · | · | 0.18 | · | ·
CCc1ccc(NC(=O)N(CCN2CCOCC2)Cc2ccc3c(c2)CCCN3CC)cc1 | 1 | 1 | -0.9 | 1 | -1.57 | -3.3 | ·
CCCCn1cnc2c(c(-c3ccccc3)c(-c3ccccc3)n2Cc2ccco2)c1=N | · | · | · | · | · | · | 0.03*
Cc1ccc2c(c1)S/C(=C/c1ccc[n+](CCO)c1)N2C | 0.9 | 0.9 | 6.6 | 0.9 | -0.902 | 6.5 | ·
Cc1ccc(-n2c(-c3ccc(Br)cc3)c[n+]3c2CCc2ccc4cccnc4c2-3)cc1 | 1 | 1.1 | 0.3 | 1.1 | · | -11.0 | 0.0341*
CCOC(=O)N1CCN(S(=O)(=O)c2ccc3c(c2)SCC(=O)N3)CC1 | 1 | 1 | -7.9 | 0.9 | -4.29* | 7.7 | 0.0611*
CCOc1ncccc1C(=O)OC(C)C(=O)NC(=O)NC1CCCCC1 (centres undefined) | 1.1 | 1 | 5.9 | 0.9 | 1.01 | 7.3 | ·
COc1ccccc1C1CCN(C(=O)c2cccs2)CC1 | · | · | · | · | 0.29 | · | ·
COc1cc(/C=N/NC(=O)c2ccncc2)ccc1OCCN1CCCCC1 | 1 | 1 | 1.6 | 1 | 0.483 | -1.8 | ·
CC(=O)Nc1ccc(S(=O)(=O)NCCCN2CCN(Cc3ccccc3)CC2)cc1Cl | · | · | · | · | -12.7* | · | 0.0731
CC1CCCCC1NC(=O)/C(C#N)=C/c1ccccc1F (centres undefined) | 1.1 | 1.1 | 22.1 | 0.9 | -5.75* | 6.6 | 0.0428*
CC1=C(C#N)c2nc(N)c(C#N)c(C)c2/C1=C\c1ccc(C)cc1 | 1.3 | 1.4 | 11.4 | 1 | · | 2.9 | 0.0426*
CCn1c(=O)c([N+](=O)[O-])c(Cl)c2ccccc21 | 1 | 1 | 13.1 | 0.8 | -4.93* | 17.8 | 0.0459*
O=C(NCc1ccc(Cl)cc1)C(=O)NCC(c1cccnc1)N1CCN(c2ccc(F)cc2)CC1 (centres undefined) | 0.9 | 1 | -3.7 | 0.7 | -0.233 | 27.5 | ·
O=C(N[C@@H](Cc1ccccc1)C(=O)NC1CCCCC1)c1ccco1 | 1.1 | 1.1 | 1.7 | 1.1 | 1.92* | -7.4 | 0.0801
CCCc1ccc(O)c(N=Cc2cc(Br)cc(OCC)c2O)c1 | 0.6 | 0.5 | 15.7 | 0.5 | -2.23 | 45.9 | 0.0781
COc1cc(C(C(=O)NC2CCCC2)N(C(=O)Cc2cccs2)C2CC2)cc(OC)c1OC (centres undefined) | 1 | 1 | 1.7 | 0.9 | -0.519 | 5.3 | ·
Cc1cc(C)nc(NS(=O)(=O)c2ccc(NC(=O)CN3C(=O)C4CC=CCC4C3=O)cc2)n1 (centres undefined) | 1.1 | 1.1 | 6.2 | 1.1 | -0.536 | -6.9 | ·
CCCCCCCCNC(=O)/C(C#N)=C/c1ccc(SC)cc1 | 0.9 | 0.8 | 5.3 | 0.8 | -0.0199 | 21.6 | ·
C/C(Cl)=C\COc1cc(C)nc2c(Br)cccc12 | 0.9 | 1 | -1.7 | 0.8 | -1.02 | 25.0 | ·
COc1ccc(S(=O)(=O)NCc2ccccc2Cl)cc1OC | 0.8 | 0.9 | 6.6 | 0.8 | · | 18.1 | 0.0764
C=CCOc1c(CCC)cc(CCC)cc1C(N)=O | · | · | · | · | -0.0761 | · | ·
COc1cc(/C=N/NS(=O)(=O)c2ccc(C)c([N+](=O)[O-])c2)ccc1O | 1.3 | 1.2 | 3.8 | 0.9 | -0.145 | 6.3 | ·
SMILES | PMI activator | PMI act hi M6P | G6PDH CS | Diaphorase act | ROMK primary | Diaphorase inh | ROMK retest
Cc1cccc(C(=O)N2CCC(=O)N(C(COCc3cccc(C(F)(F)F)c3)Cc3ccccc3)CC2)c1 (centres undefined) | 0.9 | 0.9 | 13.2 | 0.8 | -3.26* | 17.4 | 0.0585*
N#C/C(=C\c1ccncc1)c1nc2ccccc2c(=O)[nH]1 | 1.4 | 1.4 | 0.6 | 0.9 | -4.93* | 7.1 | 0.0512*
CC1(C)CC(=O)C(C(=O)C2CCN(S(=O)(=O)c3ccccc3)CC2)C(=O)C1 | 1 | 1 | 7.8 | 0.9 | -0.0296 | 9.1 | ·
N#C/C(=C\c1ccccc1)c1nc2ncccc2[nH]1 | 0.8 | 0.9 | 8.3 | 0.9 | -2.54* | 12.7 | 0.0534*
CSc1cccc(CN2CCC(CO)(Cc3cccc(C(F)(F)F)c3)CC2)c1 | 0.9 | 0.9 | 19.6 | 0.9 | -3.51* | 7.7 | 0.0628*
COc1ccc(-n2c(O)c(/C=N/NS(=O)(=O)c3ccc(C)c([N+](=O)[O-])c3)c3ccccc3c2=O)cc1OC | 1.3 | 1.6 | 11.2 | 0.5 | -3.28* | 46.8 | ?
COC(=O)c1ccc(OC(=O)c2ccc(OC)c(OC)c2)c(OC)c1 | 1 | 1 | 1.2 | 0.9 | -3.89* | 13.8 | 0.0796
CCOCCCNC(=O)/C(C#N)=C/c1ccc(C(=O)OC)cc1 | 0.9 | 0.9 | 3.2 | 1 | -2.16* | 2.7 | 0.0453*
CN(C)S(=O)(=O)c1ccc(C(=O)N2CCOCC2)cc1 | 1 | 1 | -0.3 | 0.9 | 0.977 | 13.6 | ·
CCOC(=O)c1c(/N=C/N(C)C)sc(C)c1C | 1 | 1.1 | 0.4 | 0.9 | 1.26 | 8.4 | ·
O=C(COc1ncnc2scc(-c3ccc(Cl)cc3)c12)NCc1ccco1 | 0.9 | 0.9 | 5.1 | 0.9 | · | 14.2 | 0.061*
CCC(C)NC(=O)COC(=O)c1ccc(Cl)cc1O (centres undefined) | 1 | 1 | 1.8 | 0.9 | 0.0975 | 9.4 | ·
CCOC(=O)N1CCN(S(=O)(=O)c2ccc3c(c2)SC(C)C(=O)N3)CC1 (centres undefined) | 1.1 | 1.1 | 7.3 | 0.9 | · | 8.9 | 0.0674*
N=c1c2c(-c3ccccc3)c(-c3ccccc3)n(Cc3ccccc3)c2ncn1CCCn1ccnc1 | 1 | 1.1 | -1.5 | 1.4 | -4.41* | -43.1 | 0.0496*

Compound activity: PubChem, several laboratories
